Experimental data of several laboratories.
Compare with care: the assays were run in different laboratories.
Cell line: NCI-H23
Read-out: cell growth or viability

SMILES | assay | setting | measurement | result
O=C1NCCc2[nH]c(-c3ccncc3)cc21 |  |  | IC50 | > 10 µM
COc1ccc(C(=O)/C=C/c2cccnc2)cc1S(N)(=O)=O | SRB | 10 µM | inhibition | 78%
c1ccc2cc(Cn3cc[n+](Cc4ccc5ccccc5c4)c3)ccc2c1 | SRB |  | TGI | 10.1 µM
COc1ccccc1/C=C/C(=O)c1ccc(OC)c(S(N)(=O)=O)c1 | SRB | 48 h | GI50 | 2300 nM
S=C([S][Au-][P+](CCCCCC[P+]([Au-][S]C(=S)n1cccn1)(c1ccccc1)c1ccccc1)(c1ccccc1)c1ccccc1)n1cccn1 | SRB |  | GI50 | 4760 nM
O=C(/C=C/c1ccc2ncn(CCCl)c(=O)c2c1)NO | SRB | 48 h | IC50 | 3.2 µM
CCCCc1n(Cc2ccc3ccccc3n2)cc[n+]1Cc1ccc2ccccc2n1 | SRB |  | TGI | 7.27 µM
COc1ccc(C(=O)/C=C/c2c(F)cccc2Cl)cc1S(N)(=O)=O | SRB | 10 µM | inhibition | 116%
CCCc1n(Cc2ccc3ccccc3n2)cc[n+]1Cc1ccc2ccccc2c1 | SRB |  | TGI | 10.6 µM
COc1ccc(C(=O)/C=C/c2ccc3ccccc3c2)cc1S(N)(=O)=O | SRB | 10 µM | inhibition | 124%
COc1cc(-c2ccc(-c3ccc(C(=N)N)nc3)s2)cc(OC)c1OC | SRB |  | GI50 | 6400 nM
COc1cccc(Oc2ccccc2NC(=O)CNC(=O)c2cccc3ccccc23)c1 | SRB | 48 h | GI50 | 741 nM
CC/C(=C(\c1ccccc1)c1ccc(OCCN(C)C)cc1)c1ccccc1 | ATP luminescence | 72 h | EC90 | 18.3 µM
CCc1n(Cc2ccc3ccccc3n2)cc[n+]1Cc1ccc2ccccc2n1 | SRB |  | GI50 | 257 nM
COc1ccc(C(=O)/C=C/c2cccc3ccccc23)cc1S(N)(=O)=O | SRB | 48 h | GI50 | 2200 nM
COc1ccc(-c2ccc(-c3ccc(C(=N)N)nc3)s2)cc1 | SRB |  | GI50 | 1840 nM
O=C(/C=C/c1ccc2ncn(Cc3ccccc3)c(=O)c2c1)NO | SRB | 48 h | IC50 | 1 µM
